Results on 19 molecules are retold here after ChEMBL document CHEMBL1150419, “Structure-activity relationships of a peptide inhibitor of the human FcRn:human IgG interaction” (Bioorg Med Chem, 2008).

Peptide text beside a SMILES is read from it.

Test [1] addresses T1, IgG receptor FcRn large subunit p51 (Homo sapiens, UniProt P55899). In words: Binding affinity to human FcRn at pH 6 by surface plasmon resonance assay. The essentials: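 Soluble human FcRn coupled to the dextran surface of a CM5 chip; peptide dilutions flowed over the chip. The equilibrium response at each dilution was plotted against concentration and fitted to a steady-state affinity model to give Kd.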
In general terms: Surface plasmon resonance follows binding to a sensor surface in real time, without labels.

Test [2] deals with T1, IgG receptor FcRn large subunit p51. Briefly: Inhibition of human IgG binding to soluble human FcRn by ELISA. The essentials: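 Biotinylated soluble human FcRn immobilized on neutravidin plates, incubated with hIgG (3 nM, constant) and peptide at varying concentrations for 2 h at 37 °C. After washing, bound hIgG detected with peroxidase-conjugated hIgG-specific Fab fragments.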
A general note: ELISA stands for enzyme-linked immunosorbent assay.

T1 sequence (P55899 whole entry): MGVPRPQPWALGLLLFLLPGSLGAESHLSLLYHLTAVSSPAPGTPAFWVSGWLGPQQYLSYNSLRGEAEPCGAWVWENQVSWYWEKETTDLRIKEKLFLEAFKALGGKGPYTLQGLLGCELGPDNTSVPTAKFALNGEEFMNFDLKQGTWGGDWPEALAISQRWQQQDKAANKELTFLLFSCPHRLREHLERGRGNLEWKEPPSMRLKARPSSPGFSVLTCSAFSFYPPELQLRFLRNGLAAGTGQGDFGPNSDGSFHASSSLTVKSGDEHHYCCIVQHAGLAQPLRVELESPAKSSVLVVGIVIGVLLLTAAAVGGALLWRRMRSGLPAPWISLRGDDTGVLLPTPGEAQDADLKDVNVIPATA

Consider `CC(C)C[C@H](NC(=O)CNC(=O)C(C)(C)NC(=O)[C@H](Cc1ccccc1)NC(=O)[C@H](Cc1cnc[nH]1)NC(=O)CNC(=O)[C@@H](NC(=O)[C@@H](NC(=O)[C@H](Cc1ccccc1)NC(=O)[C@H](CCCNC(=N)N)NC(=O)[C@@H](N)CCC(N)=O)C(C)(C)S)[C@@H](C)O)C(=O)N[C@@H](Cc1ccc(O)cc1)C(=O)N1CCC[C@H]1C(=O)N[C@@H](CS)C(=O)N[C@@H](CC(N)=O)C(=O)NCC(=O)N1CCC[C@H]1C(=O)O`, for which binding in test [1] was put at a Kd of 5.2 µM. In addition, in test [2], the half-maximal inhibitory concentration (IC50) (commonly the midpoint of a concentration-inhibition curve) is 17 µM.

With `CC(C)C[C@H](NC(=O)CNC(=O)CNC(=O)[C@H](Cc1ccccc1)NC(=O)[C@H](Cc1cnc[nH]1)NC(=O)CNC(=O)[C@@H](NC(=O)[C@H](CS)NC(=O)[C@H](Cc1ccccc1)NC(=O)[C@H](CCCNC(=N)N)NC(=O)[C@@H](N)CCC(N)=O)[C@@H](C)O)C(=O)N[C@@H](Cc1ccc(O)cc1)C(=O)N1CCC[C@H]1C(=O)N[C@@H](CS)C(=O)N[C@@H](CC(N)=O)C(=O)NCC(=O)N1CCC[C@H]1C(=O)O`, the affinity in test [1], expressed as Kd, was 5.1 µM. The same molecule had an IC50 in test [2] of 40 µM.

As to `CC(C)C[C@H](NC(=O)CN1CCC[C@@H](NC(=O)[C@H](Cc2ccccc2)NC(=O)[C@H](Cc2cnc[nH]2)NC(=O)CNC(=O)[C@@H](NC(=O)[C@@H](NC(=O)[C@H](Cc2ccccc2)NC(=O)[C@@H](N)CCCNC(=N)N)C(C)(C)S)[C@@H](C)O)C1=O)C(=O)N[C@@H](Cc1ccc(O)cc1)C(=O)N1CCC[C@H]1C(=O)N[C@@H](CS)C(=O)O`, the Kd (in general, the concentration at which binding is half-saturated) in test [1] was 0.16 µM. The same molecule yielded an IC50 in test [2] of 0.66 µM.

In test [1], `CC(C)C[C@H](NC(=O)CNC(=O)CNC(=O)[C@H](Cc1ccccc1)NC(=O)[C@H](Cc1cnc[nH]1)NC(=O)CNC(=O)[C@@H](NC(=O)[C@H](CS)NC(=O)[C@H](Cc1ccccc1)NC(=O)[C@@H](N)CCCN=C(N)N)[C@@H](C)O)C(=O)N[C@@H](Cc1ccc(O)cc1)C(=O)N1CCC[C@H]1C(=O)N[C@@H](CS)C(=O)O` returned a Kd of 10 µM. In test [2], this molecule showed an IC50 of 87 µM.

In turn, `CC(C)C[C@@H](C(=O)N[C@@H](Cc1ccc(O)cc1)C(=O)N1CCC[C@H]1C(=O)N[C@@H](CS)C(=O)O)N(C)C(=O)CN1CCC[C@@H](NC(=O)[C@H](Cc2ccccc2)NC(=O)[C@H](Cc2cnc[nH]2)NC(=O)CNC(=O)[C@@H](NC(=O)[C@H](NC(=O)[C@H](Cc2ccccc2)NC(=O)[C@@H](N)CCCNC(=N)N)C(C)(C)S)[C@@H](C)O)C1=O` returned a dissociation constant Kd in test [1] of 0.043 µM. This molecule returned a concentration for half-maximal inhibition (IC50) in test [2] of 0.53 µM.

Consider `COc1ccc(C[C@H](NC(=O)[C@H](Cc2cnc[nH]2)NC(=O)CNC(=O)[C@@H](NC(=O)[C@@H](NC(=O)[C@H](Cc2ccccc2)NC(=O)[C@H](CCCN=C(N)N)NC(=O)[C@@H](N)CCC(N)=O)C(C)(C)S)[C@@H](C)O)C(=O)NCC(=O)NCC(=O)N[C@@H](CC(C)C)C(=O)N[C@@H](Cc2ccc(O)cc2)C(=O)N2CCC[C@H]2C(=O)N[C@@H](CS)C(=O)N[C@@H](CC(N)=O)C(=O)NCC(=O)N2CCC[C@H]2C(=O)O)cc1`, for which, in test [1], the dissociation constant (Kd) turned out to be 18 µM. Also, in test [2], the IC50 turned out to be 100 µM.

Molecule `CC(C)C[C@@H](C(=O)N[C@@H](Cc1ccc(O)cc1)C(=O)N1CCC[C@H]1C(=O)N[C@@H](CS)C(=O)O)N(C)C(=O)CNC(=O)CNC(=O)[C@H](Cc1ccccc1)NC(=O)[C@H](Cc1cnc[nH]1)NC(=O)CNC(=O)[C@@H](NC(=O)[C@@H](NC(=O)[C@H](Cc1ccccc1)NC(=O)[C@@H](N)CCCN=C(N)N)C(C)(C)S)[C@@H](C)O` came in with a Kd in test [1] of 0.059 µM. The molecule also had a concentration for half-maximal inhibition (IC50) in test [2] of 2.1 µM.

Regarding `C[C@H](NC(=O)CNC(=O)CNC(=O)[C@H](Cc1ccccc1)NC(=O)[C@H](Cc1cnc[nH]1)NC(=O)CNC(=O)[C@@H](NC(=O)[C@H](CS)NC(=O)[C@H](Cc1ccccc1)NC(=O)[C@H](CCCN=C(N)N)NC(=O)[C@@H](N)CCC(N)=O)[C@@H](C)O)C(=O)N[C@@H](Cc1ccc(O)cc1)C(=O)N1CCC[C@H]1C(=O)N[C@@H](CS)C(=O)N[C@@H](CC(N)=O)C(=O)NCC(=O)N1CCC[C@H]1C(=O)O` (H-QRFCTGHFGGAYPCNGP-OH), binding in test [1] was put at a Kd of 26 µM. Moreover, the concentration for half-maximal inhibition (IC50) in test [2] was determined as 107 µM.

In turn, `Cc1cccc(C[C@H](NC(=O)[C@H](Cc2cnc[nH]2)NC(=O)CNC(=O)[C@@H](NC(=O)[C@@H](NC(=O)[C@H](Cc2ccccc2)NC(=O)[C@H](CCCN=C(N)N)NC(=O)[C@@H](N)CCC(N)=O)C(C)(C)S)[C@@H](C)O)C(=O)NCC(=O)NCC(=O)N[C@@H](CC(C)C)C(=O)N[C@@H](Cc2ccc(O)cc2)C(=O)N2CCC[C@H]2C(=O)N[C@@H](CS)C(=O)N[C@@H](CC(N)=O)C(=O)NCC(=O)N2CCC[C@H]2C(=O)O)c1` had a Kd in test [1] of 0.67 µM. For the same molecule, in test [2], the IC50 came to 4.1 µM.

`CC(C)C[C@H](NC(=O)CNC(=O)CNC(=O)[C@H](Cc1ccccc1)NC(=O)[C@H](Cc1cnc[nH]1)NC(=O)CNC(=O)[C@@H](NC(=O)[C@H](CCC(=O)O)NC(=O)[C@H](Cc1ccccc1)NC(=O)[C@H](CCCN=C(N)N)NC(=O)[C@@H](N)CCC(N)=O)[C@@H](C)O)C(=O)N[C@@H](Cc1ccc(O)cc1)C(=O)N1CCC[C@H]1C(=O)N[C@@H](CCCN)C(=O)N[C@@H](CC(N)=O)C(=O)NCC(=O)N1CCC[C@H]1C(=O)O` showed a Kd in test [1] of 15 µM. In addition, the 50% inhibitory concentration (IC50) in test [2] turned out to be 80 µM.

`CC(C)C[C@H](NC(=O)CNC(=O)CNC(=O)[C@H](Cc1ccccc1)NC(=O)[C@H](Cc1cnc[nH]1)NC(=O)CNC(=O)[C@@H](NC(=O)[C@@H](NC(=O)[C@H](Cc1ccccc1)NC(=O)[C@H](CCCN=C(N)N)NC(=O)[C@@H](N)CCC(N)=O)C(C)(C)S)[C@@H](C)O)C(=O)N[C@@H](Cc1ccc(N)cc1)C(=O)N1CCC[C@H]1C(=O)N[C@@H](CS)C(=O)N[C@@H](CC(N)=O)C(=O)NCC(=O)N1CCC[C@H]1C(=O)O`: binding in test [1] was characterised by a dissociation constant (Kd) of 34 µM. Also, the half-maximal inhibitory concentration (IC50) in test [2] stood at 110 µM.

In test [1], `CC(C)C[C@H](NC(=O)CNC(=O)CNC(=O)[C@H](Cc1ccccc1)NC(=O)[C@H](Cc1cnc[nH]1)NC(=O)CNC(=O)[C@@H](NC(=O)[C@H](CS)NC(=O)[C@H](Cc1ccccc1)NC(=O)[C@H](CCCN=C(N)N)NC(=O)[C@@H](N)CCC(N)=O)[C@@H](C)O)C(=O)N[C@@H](Cc1ccc(O)cc1)C(=O)N1CCC[C@H]1C(=O)N[C@H](CCS)C(=O)N[C@@H](CC(N)=O)C(=O)NCC(=O)N1CCC[C@H]1C(=O)O` displayed an equilibrium dissociation constant (Kd) of 3.9 µM. This molecule also displayed a concentration for half-maximal inhibition (IC50) in test [2] of 21 µM.

As to `CC(C)C[C@H](NC(=O)CNC(=O)CNC(=O)[C@H](Cc1ccccc1)NC(=O)[C@H](Cc1cnc[nH]1)NC(=O)[C@H](C)NC(=O)[C@@H](NC(=O)[C@H](CS)NC(=O)[C@H](Cc1ccccc1)NC(=O)[C@H](CCCNC(=N)N)NC(=O)[C@@H](N)CCC(N)=O)[C@@H](C)O)C(=O)N[C@@H](Cc1ccc(O)cc1)C(=O)N1CCC[C@H]1C(=O)N[C@@H](CS)C(=O)N[C@@H](CC(N)=O)C(=O)NCC(=O)N1CCC[C@H]1C(=O)O`, in test [1], the Kd is over 250 µM. Besides, in test [2], the IC50 was over 125 µM.

Molecule `CC(C)C[C@H](NC(=O)CNC(=O)CNC(=O)[C@H](Cc1ccccc1)NC(=O)[C@H](Cc1cnc[nH]1)NC(=O)CNC(=O)[C@@H](NC(=O)[C@H](CS)NC(=O)[C@H](Cc1ccccc1)NC(=O)[C@H](CCCNC(=N)N)NC(=O)[C@@H](N)CCC(N)=O)[C@@H](C)O)C(=O)N[C@@H](C)C(=O)N1CCC[C@H]1C(=O)N[C@@H](CS)C(=O)N[C@@H](CC(N)=O)C(=O)NCC(=O)N1CCC[C@H]1C(=O)O` (H-QRFCTGHFGGLAPCNGP-OH) had an equilibrium dissociation constant (Kd) in test [1] of over 250 µM. In test [2], this molecule gave a concentration for half-maximal inhibition (IC50) of over 125 µM.

In turn, `CC(C)C[C@H](NC(=O)CNC(=O)CNC(=O)[C@H](Cc1cccnc1)NC(=O)[C@H](Cc1cnc[nH]1)NC(=O)CNC(=O)[C@@H](NC(=O)[C@@H](NC(=O)[C@H](Cc1ccccc1)NC(=O)[C@H](CCCN=C(N)N)NC(=O)[C@@H](N)CCC(N)=O)C(C)(C)S)[C@@H](C)O)C(=O)N[C@@H](Cc1ccc(O)cc1)C(=O)N1CCC[C@H]1C(=O)N[C@@H](CS)C(=O)N[C@@H](CC(N)=O)C(=O)NCC(=O)N1CCC[C@H]1C(=O)O` displayed a Kd in test [1] of 19 µM. The molecule further had an IC50 in test [2] of 60 µM.

In the case of `CC(C)C[C@H](NC(=O)CN(C)C(=O)CNC(=O)[C@H](Cc1ccccc1)NC(=O)[C@H](Cc1cnc[nH]1)NC(=O)CNC(=O)[C@@H](NC(=O)[C@@H](NC(=O)[C@H](Cc1ccccc1)NC(=O)[C@@H](N)CCCNC(=N)N)C(C)(C)S)[C@@H](C)O)C(=O)N[C@@H](Cc1ccc(O)cc1)C(=O)N1CCC[C@H]1C(=O)N[C@@H](CS)C(=O)O`, binding in test [1] was put at a Kd of 0.058 µM. In test [2], this molecule showed a concentration for half-maximal inhibition (IC50) of 1 µM.

The molecule `CC(C)C[C@@H](C(=O)N[C@@H](Cc1ccc(O)cc1)C(=O)N1CCC[C@H]1C(=O)N[C@@H](CS)C(=O)O)N(C)C(=O)CN(C)C(=O)CNC(=O)[C@H](Cc1ccccc1)NC(=O)[C@H](Cc1cnc[nH]1)NC(=O)CNC(=O)[C@@H](NC(=O)[C@@H](NC(=O)[C@H](Cc1ccccc1)NC(=O)[C@@H](N)CCCNC(=N)N)C(C)(C)S)[C@@H](C)O` displayed a dissociation constant Kd in test [1] of 0.031 µM. For the same molecule, the IC50 in test [2] stood at 0.57 µM.

For `CC(C)C[C@H](NC(=O)CN1CC[C@@H](NC(=O)[C@H](Cc2ccccc2)NC(=O)[C@H](Cc2cnc[nH]2)NC(=O)CNC(=O)[C@@H](NC(=O)[C@@H](NC(=O)[C@H](Cc2ccccc2)NC(=O)[C@@H](N)CCCN=C(N)N)C(C)(C)S)[C@@H](C)O)C1=O)C(=O)N[C@@H](Cc1ccc(O)cc1)C(=O)N1CCC[C@H]1C(=O)N[C@@H](CS)C(=O)O`, binding in test [1] was characterised by a dissociation constant (Kd) of 0.28 µM. In addition, in test [2], the concentration for half-maximal inhibition (IC50) stood at 2.3 µM.

As to `CC(C)C[C@H](NC(=O)CNC(=O)CNC(=O)[C@H](Cc1ccccc1)NC(=O)[C@H](Cc1cnc[nH]1)NC(=O)CNC(=O)[C@@H](NC(=O)[C@@H](NC(=O)[C@H](Cc1ccccc1)NC(=O)[C@H](CCCNC(=N)N)NC(=O)[C@@H](N)CCC(N)=O)C(C)(C)S)[C@@H](C)O)C(=O)N[C@@H](Cc1c(F)c(F)c(F)c(F)c1F)C(=O)N1CCC[C@H]1C(=O)N[C@@H](CS)C(=O)N[C@@H](CC(N)=O)C(=O)NCC(=O)N1CCC[C@H]1C(=O)O`, the affinity in test [1], expressed as Kd, was 72 µM. This molecule showed an IC50 in test [2] of over 125 µM.
